CHRM5 PAM – CHRM5 positive allosteric modulation. activation, % at 3 µM. P08912. CHO-K1 hM5, Fluo-8 calcium, ACh EC20 PAM; 0% = ACh EC20, 100% = ACh EC100. 360,000 tested, 0.3% active;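 active = activation above the run cutoff, the mean activation of all test compounds plus 3 SD, cut at about 18% in these data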
Target sequence (P08912 whole entry, looked up): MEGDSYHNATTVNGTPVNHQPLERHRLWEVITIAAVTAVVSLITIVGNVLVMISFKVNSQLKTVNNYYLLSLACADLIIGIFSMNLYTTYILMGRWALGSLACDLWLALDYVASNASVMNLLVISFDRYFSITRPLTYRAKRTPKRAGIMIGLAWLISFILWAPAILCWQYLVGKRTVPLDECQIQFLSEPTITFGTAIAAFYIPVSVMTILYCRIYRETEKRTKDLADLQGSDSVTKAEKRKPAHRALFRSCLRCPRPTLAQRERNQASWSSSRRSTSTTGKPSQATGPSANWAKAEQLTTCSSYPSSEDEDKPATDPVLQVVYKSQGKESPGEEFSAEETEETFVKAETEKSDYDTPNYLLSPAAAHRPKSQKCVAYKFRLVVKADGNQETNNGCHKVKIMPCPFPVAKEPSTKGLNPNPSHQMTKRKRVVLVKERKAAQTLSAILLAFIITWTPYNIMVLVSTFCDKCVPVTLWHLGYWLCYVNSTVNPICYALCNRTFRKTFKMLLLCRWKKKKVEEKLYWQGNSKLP
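Replicates: One well per compound, no replicates | System: Human M5 receptor in CHO-K1 cells | Benchmarks: Low control EC20 acetylcholine (0%), high control EC100 acetylcholine (100%) | Probe or stimulus: Acetylcholine, EC20 level | Times: Fluo-8 loading 80 min at 37 °C plus 30 min room temperature | Signal: Intracellular calcium via Fluo-8 fluorescence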
M5 antag – CHRM5 antagonism in calcium assay; P08912; CHO-hM5 cells, Fluo-8 calcium fluorescence, ACh EC80; inhibition, % at 3 µM; 360,000 tested, 0.59% active; AID 624040;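 active = inhibition above a per-plate cutoff, the mean of that plate's test compounds plus 3 SD, cut at about 27% in these data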;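 note: 0% = acetylcholine EC80 with DMSO and 100% = DMSO without agonist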
M4 PAM – potentiates acetylcholine response at human M4 receptor. P08173. CHO-K1 hM4/Gqi5, Fluo-8 calcium fluorescence, ACh EC20; 0% = ACh EC20, 100% = maximal ACh. activation, % at 3 µM. 360,000 tested, 0.4% active. AID 624126;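 active = activation above its plate's cutoff, the mean activation of sample wells plus 3 SD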
CHRM4 antagonist – blocks acetylcholine activation of human M4 receptor; inhibition, % at 3 µM; CHO-hM4 cells, ACh EC80, Fluo-8 calcium fluorescence; 360,000 tested, 0.73% active; AID 624125;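 active = inhibition above its plate's cutoff, the mean inhibition of sample wells plus 3 SD, cut at about 27% in these data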;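 note: 0% = acetylcholine EC80 with DMSO and 100% = DMSO without agonist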
M4 ag – CHRM4 agonism in calcium assay; CHO-K1 hM4/Gqi5, Fluo-8 calcium fluorescence; vehicle 0%, full acetylcholine response 100%; activation, % at 3 µM; 360,000 tested, 0.14% active; AID 624127;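 active = activation above the run mean over all test wells plus 3 SD, cut at about 32% in these data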;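 note: peak over basal fluorescence ratio per well then scaled between controls; 0% = DMSO wells and 100% = acetylcholine at EC100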
M5 ag – agonists of human muscarinic M5 receptor (CHRM5) | P08912 | 360,000 tested, 0.19% active | activation, % at 3 µM | CHO-K1 hM5 cells, Fluo-8 calcium fluorescence; 0% DMSO wells, 100% maximal acetylcholine response;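 active = activation above the run's mean over test compounds plus 3 SD, cut at about 23% in these data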;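 note: signal is peak over basal fluorescence ratio across the kinetic read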
Active calls of the source: *. Compounds with a hit are over-represented: about 1.9% of the library has one in this group of screens.

Screening COc1ccccc1NS(=O)(=O)c1cccc(C(=O)NCC(c2ccccc2OC)N2CCCC2)c1 (stereo not drawn) returned CHRM5 PAM -24, M5 antag 7, M4 PAM -10, CHRM4 antagonist 3, M4 ag 1 and M5 ag -11.
For c1ccc(Nc2nc(-c3ccncc3)nc3ccccc23)cc1 the results were CHRM5 PAM -4, M5 antag 1, M4 PAM 0, CHRM4 antagonist 0, M4 ag 0 and M5 ag 0.
`COC(=O)[C@H](Cc1ccccc1)NC(=O)NCCC1=CCCCC1` gave CHRM5 PAM -23, M5 antag 63*, M4 PAM 0, CHRM4 antagonist 14, M4 ag 2 and M5 ag -6.
Screening CCCCC(=O)N(C)c1c(C)nc2ccc(C(=O)N(C)Cc3ccco3)cn12 returned CHRM5 PAM -5, M5 antag 19, M4 PAM -4, CHRM4 antagonist 6, M4 ag 0 and M5 ag 0.
`O=C1N/C(=N/c2ccccn2)SC1Cc1ccccc1` (stereo not drawn) gave CHRM5 PAM -1, M5 antag 1, M4 PAM 7, CHRM4 antagonist -2, M4 ag 0 and M5 ag 3.
For Cn1c(Cc2ccccc2)nnc1SCC(=O)N1CCCCC1 the results were CHRM5 PAM 2, M5 antag -2, M4 PAM 11, CHRM4 antagonist 95*, M4 ag -1 and M5 ag -1.
For COC(=O)c1cc(Cl)nc2ccccc12 the results were CHRM5 PAM 21*, M5 antag -3, M4 PAM 11, CHRM4 antagonist -6, M4 ag 1 and M5 ag 3.
`COc1cccc(CN(C)C(=O)C2CSC3(C)CCC(=O)N23)c1OC` (stereo not drawn) gave CHRM5 PAM 5, M5 antag 7, M4 PAM -1, CHRM4 antagonist 1, M4 ag 1 and M5 ag 1.
`COCCNC(=O)C1CCCN(Cc2ccccc2)CC1` (stereo not drawn) gave CHRM5 PAM 0, M5 antag 7, M4 PAM 4, CHRM4 antagonist -12, M4 ag 0 and M5 ag -1.
`Nc1nonc1-n1nnc(C(=O)N/N=C/c2ccco2)c1CSc1ccc(Cl)cc1` gave CHRM5 PAM 3, M5 antag 3, M4 PAM -3, CHRM4 antagonist 7, M4 ag 2 and M5 ag 0.
Screening Cc1nc(N)sc1-c1csc(Nc2ccccn2)n1 returned CHRM5 PAM 2, M5 antag 0, M4 PAM 1, CHRM4 antagonist 28*, M4 ag 0 and M5 ag 0.
COC(=O)c1ccc(CN2CCC(Oc3cccc(C(=O)N4CCOCC4)c3)CC2)cc1 was read as CHRM5 PAM -13, M5 antag 67*, M4 PAM -15, CHRM4 antagonist 61*, M4 ag 4 and M5 ag -7.
Screening O=C(NCCCO)c1nnc(Cc2c(F)cccc2Cl)o1 returned CHRM5 PAM 12, M5 antag -7, M4 PAM 29*, CHRM4 antagonist -8, M4 ag 1 and M5 ag 6.
Screening Cc1ccccc1N1CC(=O)N(c2ccccc2C)CC1=O returned CHRM5 PAM -5, M5 antag -8, M4 PAM 20*, CHRM4 antagonist 9, M4 ag 2 and M5 ag -2.
`CN(CCC#N)C(=O)c1cc2c(s1)-c1ccccc1SC2` gave CHRM5 PAM -1, M5 antag 7, M4 PAM 4, CHRM4 antagonist -6, M4 ag 2 and M5 ag -3.
`O=[N+]([O-])c1cc(-c2ccc(/C=N\n3cnnc3)o2)cc([N+](=O)[O-])c1` gave CHRM5 PAM 2, M5 antag 8, M4 PAM 3, CHRM4 antagonist 3, M4 ag 0 and M5 ag 2.
CCOC(=O)C1CCN(Cc2cc(Cl)c3ccccc3c2O)CC1 was read as CHRM5 PAM 7, M5 antag 10, M4 PAM -4, CHRM4 antagonist 29*, M4 ag 1 and M5 ag 6.
Screening C=CCC[C@@H](Cc1ccc(F)cc1)C(=O)OC[C@@H]1CCCN1C(=O)[C@H](CC=C)CC(=O)N[C@H](CO)Cc1ccccc1 returned CHRM5 PAM -3, M5 antag 8, M4 PAM 1, CHRM4 antagonist 0, M4 ag 6 and M5 ag -2.
CCOc1ccc2[nH]c(=O)c(CN(Cc3ccc(C)cc3)C(=O)N3CCCC3)cc2c1 was read as CHRM5 PAM -11, M5 antag 32*, M4 PAM -8, CHRM4 antagonist -5, M4 ag 0 and M5 ag -2.
`Cc1cccc(NC(=O)C2CCN(S(=O)(=O)c3ccc4c(c3)C(C)(C)C(=O)N4C)CC2)c1C` gave CHRM5 PAM -5, M5 antag 1, M4 PAM -7, CHRM4 antagonist -1, M4 ag 2 and M5 ag -1.
For Cc1ccc(-c2nc(C#N)c(NCc3ccco3)o2)cc1 the results were CHRM5 PAM -2, M5 antag -2, M4 PAM 5, CHRM4 antagonist -15, M4 ag 2 and M5 ag -5.
For O=C1/C(=C/c2ccc3c(c2)OCO3)SC(=S)N1CCC(=O)N(CCO)c1ccccc1 the results were CHRM5 PAM -14, M5 antag 67*, M4 PAM -1, CHRM4 antagonist -7, M4 ag 6 and M5 ag 82*.
O=C1c2ccccc2-c2onc3ccc(NCc4ccco4)c1c23 was read as CHRM5 PAM -10, M5 antag 22, M4 PAM -7, CHRM4 antagonist 16, M4 ag 10 and M5 ag 16.
For CC12C=CC(=O)C=C1CCC1C2C(O)CC2(C)C1CCC2(O)C(=O)CO (stereo not drawn) the results were CHRM5 PAM -18, M5 antag 15, M4 PAM -17, CHRM4 antagonist 88*, M4 ag 1 and M5 ag -1.
`O=[N+]([O-])c1cccc(-c2nnc(C3CC3)o2)c1` gave CHRM5 PAM 36*, M5 antag 15, M4 PAM 16, CHRM4 antagonist -12, M4 ag 0 and M5 ag 11.
Screening O=C(NC1CC1)c1cc(Cl)nc2ccccc12 returned CHRM5 PAM 0, M5 antag 3, M4 PAM 5, CHRM4 antagonist 5, M4 ag 0 and M5 ag -2.
